Source: PubChem BioAssay (The Scripps Research Institute Molecular Screening Center)
GPR7 antagonist: GPR7 receptor antagonists, primary screen, cell-based, fluorescence, single concentration; Neuropeptides B/W receptor type 1 (Homo sapiens), P48145; GPR7-expressing cells, fluorescence antagonist assay; inhibition, % at 4.4 µM; actives 1.1% (n = 290,000); AID 1861, 2009; in the data active = inhibition above about 16%, passing the limit was not always enough;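 also: cells stimulated with the agonist NPW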
Target sequence (P48145 whole entry, looked up): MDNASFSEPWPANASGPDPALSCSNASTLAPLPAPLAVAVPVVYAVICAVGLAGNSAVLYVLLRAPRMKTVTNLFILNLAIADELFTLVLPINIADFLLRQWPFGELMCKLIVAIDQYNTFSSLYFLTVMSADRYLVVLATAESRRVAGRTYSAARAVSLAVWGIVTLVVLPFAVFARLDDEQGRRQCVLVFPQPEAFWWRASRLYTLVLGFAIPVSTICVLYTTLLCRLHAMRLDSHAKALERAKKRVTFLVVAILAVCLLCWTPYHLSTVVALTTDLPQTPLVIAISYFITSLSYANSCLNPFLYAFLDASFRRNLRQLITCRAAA
TAAR1 agonist: human TAAR1 agonists, primary screen, Fluo-8 calcium fluorescence, CHO RD-HGA16 cells; Trace amine-associated receptor 1 (Homo sapiens), Q96RJ0; actives 0.99% (n = 360,000); vehicle wells 0%, saturating PEA agonist 100%; activation, % at 3 µM;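 active = activation above the mean activation of all test compounds in the run plus 3 SD, cut at about 38% in these data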
Target sequence (Q96RJ0 whole entry, looked up): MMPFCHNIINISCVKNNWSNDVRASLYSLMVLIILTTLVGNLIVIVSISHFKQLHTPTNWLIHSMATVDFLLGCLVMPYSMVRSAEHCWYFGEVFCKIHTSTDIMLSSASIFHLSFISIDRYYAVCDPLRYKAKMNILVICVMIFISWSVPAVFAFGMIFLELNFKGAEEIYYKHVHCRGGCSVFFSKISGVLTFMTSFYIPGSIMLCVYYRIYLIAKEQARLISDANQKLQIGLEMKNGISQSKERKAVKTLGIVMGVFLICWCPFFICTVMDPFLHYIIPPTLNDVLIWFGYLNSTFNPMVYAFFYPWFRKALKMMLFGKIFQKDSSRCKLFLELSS
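System: CHO-derived RD-HGA16 cells with stable Gα16 and human TAAR1 / Times: 17-24 h plating, Fluo-8 75 min 37 °C, 30 min RT / Technique: calcium-sensitive Fluo-8 signal, excitation 470-495, emission 515-575 nm / Measure: % activation relative to PEA EC100 response / Benchmarks: DMSO and PEA EC100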
OX1R antag-1: antagonists of human orexin 1 receptor (OX1R) | Orexin/Hypocretin receptor type 1 (Homo sapiens), O43613 | actives 1.8% (n = 330,000) | OX1R-expressing cells, FRET antagonist read-out | AID 485270, 2010 | inhibition, % at 6.6 µM; in the data active = inhibition mostly above about 38%, no sharp cut-off; inactive = mostly below about 40%
CHO parental Ca: ATP-evoked calcium signal inhibitors, parental CHO, primary screen, counter-screen for OX1R antagonist project, cell-based, fluorescence, Fluo-8 calcium dye | parental CHO-K1, ATP-induced calcium, Fluo-8 fluorescence | inhibition, % at 5.6 µM | actives 0.63% (n = 330,000) | AID 463079, 2010;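 active = inhibition above that plate's mean sample inhibition plus 3 SD, cut at about 26% in these data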
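Test system: untransfected parental CHO cell line. Compound: one dose, 5.6 µM nominal. Detection: intracellular calcium via Fluo-8 no-wash fluorescent dye. Measure: % inhibition. Benchmarks: ATP-challenged DMSO wells low, unchallenged DMSO wells high.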
TAAR1 antagonist: human TAAR1 antagonists, primary screen, Fluo-8 calcium fluorescence, CHO RD-HGA16 cells; actives 1.5% (n = 360,000); AID 624466, 2012; antagonist; Trace amine-associated receptor 1 (Homo sapiens), Q96RJ0; inhibition, % at 3 µM;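 active = inhibition above a per-plate cutoff, the mean inhibition of test compounds on that plate plus 3 SD, cut at about 49% in these data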
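Test system: CHO RD-HGA16 cells bearing hTAAR1 | Reagent: β-PEA, EC80 | Compound dosing: 3 µM, single point | Schedule: Dye loading 75 min at 37 °C, then 30 min room temperature | Signal: Calcium fluorescence with Fluo-8 | Evaluation: Percent inhibition of PEA-evoked calcium signal, max/basal emission ratio | Control set: DMSO-only wells and EC80 β-PEA-stimulated wells | Repeats: Singlicate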
OX1R antag-2: OX1R (HCRTR1) antagonists, primary screen, fluorescence, CHO/OX1R cells, Fluo-8 calcium, orexin A | Fluo-8 calcium fluorescence | actives 0.43% (n = 330,000) | AID 434989, 2010 | inhibition, % at 5 µM;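 active = inhibition above its plate's threshold, mean inhibition of all tested compounds on the plate plus 3 SD, cut at about 37% in these data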
Large screens that a line does not name were inactive. An excerpt weighted towards active compounds, which were near 4.6% of everything screened.

O=C(CC1Sc2ccccc2NC1=O)OC(C(=O)NCCc1ccccc1)c1cccnc1 (centres undefined)	TAAR1 antagonist 52.7
S=C(SCc1c(Cl)cccc1Cl)N1CCSCC1	none (no result: GPR7 antagonist, OX1R antag-1, CHO parental Ca, OX1R antag-2)
CC(=O)Nc1ccccc1OCC(=O)c1cc(C)n(Cc2cccs2)c1C	GPR7 antagonist 25, CHO parental Ca 48, OX1R antag-2 55
CCOC(=O)c1c(C)[nH]c(C(=O)C(C)OC(=O)c2cccc(OCc3c(C)noc3C)c2)c1C (centres undefined)	CHO parental Ca 49.2
CCOC(=O)c1ccc(/C=C2\c3ccccc3C(=O)N2c2ccccc2)cc1F	none (no result: GPR7 antagonist)
COC(=O)C(Cc1ccc(OC(=O)c2ccccc2C)cc1)N1Cc2ccccc2C1=O (centres undefined)	TAAR1 antagonist 52
COc1ccc(S(=O)(=O)N2CCCCCC2)cc1C(=O)N(C)CC(=O)Nc1ccc(Cl)c(Cl)c1	none (no result: GPR7 antagonist)
CCc1ccccc1NC(=O)CNC(=O)c1cc(C2CC2)nc2c1cnn2C(C)C	OX1R antag-1 38.0 (no result: GPR7 antagonist)
COC(=O)Cc1nnn2c1CC(OC)c1cc(Br)ccc1-2 (centres undefined)	none (no result: GPR7 antagonist, OX1R antag-1, CHO parental Ca, OX1R antag-2)
COc1ccccc1/C=C/C(=O)OCC(=O)c1c[nH]c2ccccc12	OX1R antag-1 42.4 (no result: GPR7 antagonist)
O=[N+]([O-])c1ccc(N2CCN(S(=O)(=O)c3ccccc3)CC2)cc1NCc1ccco1	none (no result: TAAR1 agonist, TAAR1 antagonist)
CCC(CO)[n+]1c(C)cc(/C=C2\Sc3ccccc3N2Cc2ccccc2)cc1C (centres undefined)	CHO parental Ca 41
COc1ccccc1N1CCN(C(=O)c2cc(C)oc2C)CC1	none
CCCCC1CC(CSc2ncn[nH]2)OC1=O (centres undefined)	none
Cc1ccc(C(=O)N/C(=C\c2ccco2)C(=O)NCCc2c[nH]c3ccccc23)cc1	none
N#Cc1ccc(OCC(=O)OCC(=O)NC2CC2)cc1	none (no result: GPR7 antagonist)
COc1ccccc1NC(=O)COC(=O)c1oc2ccccc2c1C	OX1R antag-1 50.8
CCc1noc2cc(-c3ccccc3)n(C)c(=O)c12	none (no result: GPR7 antagonist, OX1R antag-1, CHO parental Ca, OX1R antag-2)
O=c1[nH]c(/C=C\c2cccs2)nc(O)c1[N+](=O)[O-]	OX1R antag-1 64.8
O=C(Cc1ccccc1)NNC(=O)c1ccc(NC(=O)c2ccccc2)cc1	none
Cc1cc(N)n2nc(C)c(-c3ccccc3)c2n1	OX1R antag-1 63
O=c1c(NCCc2ccc(Cl)cc2)c(-c2ccccc2)c1=O	TAAR1 agonist 42
COc1ccc(/C=C(/NC(=O)c2ccco2)C(=O)Nc2ccc(C(=O)O)cc2)cc1	none
Cc1cc(C(F)F)n2ncc(C(=O)NCc3ccccc3)c2n1	none
C=CCn1c(=N)n(CC(O)COc2ccccc2OC)c2ccccc21 (centres undefined)	none
O=C(c1cc(COc2cccc3cnccc23)on1)N1CCCC(CCCO)C1 (centres undefined)	CHO parental Ca 59
NS(=O)(=O)c1ccc(CCNC(=O)c2ccc(C#CC3(O)CCCCC3)cc2)cc1	TAAR1 antagonist 68
O=C(Cc1ccc([N+](=O)[O-])cc1)N1CCN=C1SCc1ccccc1	none
C=CCn1c(Cc2ccccc2)nc2c(cnn2-c2ccccc2)c1=O	CHO parental Ca 38.8
Cc1ccc(N2C(=O)[C@@H]3Cc4ccccc4CN3C2=O)cc1	none
Cc1[nH]c2ccc(C(=O)OCCN(C)C)cc2c1C	none
COc1cccc2sc(Nc3nc(-c4ccccn4)cs3)nc12	OX1R antag-1 114, CHO parental Ca 45, OX1R antag-2 102 (no result: TAAR1 agonist, TAAR1 antagonist)
O=C(Nc1cccc(NC(=O)c2ccc(-c3ccc(Br)cc3)o2)c1)c1ccccc1	none
CCC(NC(=O)Nc1nnc(C(F)(F)F)s1)(C(F)(F)F)C(F)(F)F	GPR7 antagonist 29, OX1R antag-1 60, CHO parental Ca 81, OX1R antag-2 65
COC(=O)c1c(NC(=O)c2ccc([N+](=O)[O-])o2)sc2c1CCN(C(C)C)C2	OX1R antag-1 65.0
CC(=O)N1CN(C2CC(C)(C)NC(C)(C)C2)Cc2c1sc1c2CCCC1	none
O=C(NCC(c1cccs1)N1CCOCC1)c1ccccc1NS(=O)(=O)c1ccc(Cl)c([N+](=O)[O-])c1 (centres undefined)	OX1R antag-1 44.9
COCCCNCCOCCOc1ccc(Cl)cc1C(C)(C)C	GPR7 antagonist 35
N#Cc1c(Cl)nsc1NC(=O)c1ccccc1	OX1R antag-1 61.2
O=C(CCc1ccccc1)NC1(Cc2ccccc2)CCN(CCCc2ccccc2)C1=O (centres undefined)	TAAR1 antagonist 55 (no result: GPR7 antagonist)
C/C(CC(=O)Nc1ccccc1)=N\NC(=O)COc1ccc(C)cc1Br	none
CC1(c2nnc(-c3ccncc3)o2)CC(c2c(Cl)cccc2Cl)=NO1 (centres undefined)	none (no result: GPR7 antagonist)
CC(=O)Nc1ccc(S(=O)(=O)N(Cc2ccccc2)c2ccccc2)cc1	OX1R antag-1 66.1
O=C1OCCC1Sc1nnc(-c2ccc(F)cc2)n1Cc1ccccc1 (centres undefined)	none
